Assay results reported in ChEMBL document CHEMBL4118126, “An orally available, brain-penetrant CAMKK2 inhibitor reduces food intake in rodent model” (Bioorg Med Chem Lett, 2018).
pIC50: −log10 of the molar value. In brackets after ≈: the same amount, converted by molar mass.

What was measured:
[1] = target: Calcium/calmodulin-dependent protein kinase kinase 2 (Homo sapiens, UniProt Q96RR4); assay: Inhibition of full-length human GST-tagged CAMKK2 using 5FAM-AKPKGNKDYHLQTCCGSLAYRRR-amide as substrate preincubated for 30 mins followed by substrate addition measured after 120 mins by fluorescence polarization assay
Chain of Calcium/calmodulin-dependent protein kinase kinase 2 (Homo sapiens, UniProt Q96RR4) (Q96RR4 whole entry): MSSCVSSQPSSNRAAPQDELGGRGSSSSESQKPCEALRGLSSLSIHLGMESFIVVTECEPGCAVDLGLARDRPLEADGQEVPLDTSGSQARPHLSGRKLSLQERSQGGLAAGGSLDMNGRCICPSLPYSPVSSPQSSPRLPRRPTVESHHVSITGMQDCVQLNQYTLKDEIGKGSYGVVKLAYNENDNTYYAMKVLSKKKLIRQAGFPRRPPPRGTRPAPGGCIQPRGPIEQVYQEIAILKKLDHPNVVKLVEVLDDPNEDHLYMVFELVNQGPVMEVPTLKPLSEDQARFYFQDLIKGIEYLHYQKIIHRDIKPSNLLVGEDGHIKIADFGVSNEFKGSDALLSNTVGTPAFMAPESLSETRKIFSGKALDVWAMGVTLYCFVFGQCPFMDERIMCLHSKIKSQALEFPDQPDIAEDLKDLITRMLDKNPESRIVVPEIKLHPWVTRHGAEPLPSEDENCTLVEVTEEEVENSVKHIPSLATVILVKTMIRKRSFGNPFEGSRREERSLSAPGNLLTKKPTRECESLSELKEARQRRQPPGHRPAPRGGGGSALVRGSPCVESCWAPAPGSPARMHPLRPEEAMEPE

[2] = target: Calcium/calmodulin-dependent protein kinase kinase 2 (Mus musculus, UniProt Q8C078); assay: Inhibition of CAMKK2 in mouse N39 cells assessed as decrease in AMPKalpha phosphorylation at T172 preincubated for 80 mins followed by […] addition by ELISA; type: cell-based
Chain of Calcium/calmodulin-dependent protein kinase kinase 2 (Mus musculus, UniProt Q8C078) (Q8C078 whole entry): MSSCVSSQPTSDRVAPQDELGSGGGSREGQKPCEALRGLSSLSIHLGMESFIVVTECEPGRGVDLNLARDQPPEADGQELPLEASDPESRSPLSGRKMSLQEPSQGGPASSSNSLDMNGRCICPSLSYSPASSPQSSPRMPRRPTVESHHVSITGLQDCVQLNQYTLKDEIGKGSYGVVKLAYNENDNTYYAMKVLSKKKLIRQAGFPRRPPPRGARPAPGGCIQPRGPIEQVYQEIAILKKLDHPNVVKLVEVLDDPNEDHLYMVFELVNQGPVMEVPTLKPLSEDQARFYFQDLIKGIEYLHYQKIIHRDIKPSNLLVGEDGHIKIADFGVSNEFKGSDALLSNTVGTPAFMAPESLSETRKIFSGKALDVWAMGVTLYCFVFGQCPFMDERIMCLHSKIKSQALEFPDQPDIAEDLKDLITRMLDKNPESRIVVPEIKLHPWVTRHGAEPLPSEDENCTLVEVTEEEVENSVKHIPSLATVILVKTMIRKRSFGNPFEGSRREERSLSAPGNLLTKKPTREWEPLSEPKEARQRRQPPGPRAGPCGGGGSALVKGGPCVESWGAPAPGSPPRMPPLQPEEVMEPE
Method in brief: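 Mouse N39 cells seeded ~1000 cells/well, cultured overnight at 37°C, 5% CO2, then exposed to compound in DMSO for 80 min before ionomycin stimulation ([…] as added). Cells were lysed in extraction buffer for 30 min on ice, then diluted into ice-cold lysis buffer containing protease and phosphatase inhibitors for MSD read-out.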

[3] = Solubility of the compound in pH 7.4 phosphate buffer saline after 1 hr by chemiluminescence nitrogen detection method; type: physicochemical; details: phosphate buffered saline
Method in brief: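 Kinetic solubility: 10 mM DMSO stock diluted 1:20 into 10 mM phosphate-buffered saline pH 7.4, equilibrated 1 h at RT, filtered, and filtrate quantified by calibrated flow-injection chemiluminescent nitrogen detection.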

[4] = target: Mitogen-activated protein kinase 8 (Homo sapiens, UniProt P45983); assay: Inhibition of JNK1 (unknown origin)
Chain of Mitogen-activated protein kinase 8 (P45983 whole entry): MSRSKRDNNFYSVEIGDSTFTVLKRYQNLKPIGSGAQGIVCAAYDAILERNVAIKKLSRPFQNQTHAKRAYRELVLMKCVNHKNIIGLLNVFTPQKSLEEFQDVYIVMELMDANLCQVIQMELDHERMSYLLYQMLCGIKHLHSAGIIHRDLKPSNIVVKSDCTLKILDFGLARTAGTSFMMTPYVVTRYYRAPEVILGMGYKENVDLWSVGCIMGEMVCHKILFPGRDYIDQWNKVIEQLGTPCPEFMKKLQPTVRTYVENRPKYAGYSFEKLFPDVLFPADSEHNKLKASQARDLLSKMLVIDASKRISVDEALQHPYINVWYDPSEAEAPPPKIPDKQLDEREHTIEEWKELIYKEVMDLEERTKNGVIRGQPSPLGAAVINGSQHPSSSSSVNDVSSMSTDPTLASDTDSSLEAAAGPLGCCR

[5] = target: T1, Inhibitor of nuclear factor kappa-B kinase subunit alpha (Homo sapiens, UniProt O15111); assay: Inhibition of IKK1 (unknown origin)
T1 sequence (O15111 whole entry): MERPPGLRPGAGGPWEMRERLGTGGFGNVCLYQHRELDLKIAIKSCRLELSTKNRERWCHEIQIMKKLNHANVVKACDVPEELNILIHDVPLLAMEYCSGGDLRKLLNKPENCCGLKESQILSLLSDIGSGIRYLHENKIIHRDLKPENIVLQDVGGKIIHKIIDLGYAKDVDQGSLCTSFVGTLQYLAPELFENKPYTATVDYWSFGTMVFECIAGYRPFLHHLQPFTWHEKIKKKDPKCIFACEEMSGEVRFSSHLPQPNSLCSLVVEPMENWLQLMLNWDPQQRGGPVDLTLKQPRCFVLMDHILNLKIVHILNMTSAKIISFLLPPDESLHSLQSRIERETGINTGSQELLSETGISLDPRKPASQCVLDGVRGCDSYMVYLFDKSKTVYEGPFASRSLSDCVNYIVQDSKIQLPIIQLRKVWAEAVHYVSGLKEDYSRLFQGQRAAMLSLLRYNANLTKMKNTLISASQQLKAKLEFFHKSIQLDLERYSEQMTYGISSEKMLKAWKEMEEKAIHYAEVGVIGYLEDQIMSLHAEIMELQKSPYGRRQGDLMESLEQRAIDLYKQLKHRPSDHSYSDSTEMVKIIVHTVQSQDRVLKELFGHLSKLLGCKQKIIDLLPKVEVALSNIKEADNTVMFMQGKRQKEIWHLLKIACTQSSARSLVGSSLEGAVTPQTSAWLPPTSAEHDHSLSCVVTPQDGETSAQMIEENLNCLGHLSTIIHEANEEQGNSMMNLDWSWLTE

[6] = target: Insulin receptor (Homo sapiens, UniProt P06213); assay: Inhibition of INSR (unknown origin); details: for IC50: read-out: pIC50 (converted); for pIC50: read-out: IC50
Chain of Insulin receptor (P06213 28-758 limits assumed): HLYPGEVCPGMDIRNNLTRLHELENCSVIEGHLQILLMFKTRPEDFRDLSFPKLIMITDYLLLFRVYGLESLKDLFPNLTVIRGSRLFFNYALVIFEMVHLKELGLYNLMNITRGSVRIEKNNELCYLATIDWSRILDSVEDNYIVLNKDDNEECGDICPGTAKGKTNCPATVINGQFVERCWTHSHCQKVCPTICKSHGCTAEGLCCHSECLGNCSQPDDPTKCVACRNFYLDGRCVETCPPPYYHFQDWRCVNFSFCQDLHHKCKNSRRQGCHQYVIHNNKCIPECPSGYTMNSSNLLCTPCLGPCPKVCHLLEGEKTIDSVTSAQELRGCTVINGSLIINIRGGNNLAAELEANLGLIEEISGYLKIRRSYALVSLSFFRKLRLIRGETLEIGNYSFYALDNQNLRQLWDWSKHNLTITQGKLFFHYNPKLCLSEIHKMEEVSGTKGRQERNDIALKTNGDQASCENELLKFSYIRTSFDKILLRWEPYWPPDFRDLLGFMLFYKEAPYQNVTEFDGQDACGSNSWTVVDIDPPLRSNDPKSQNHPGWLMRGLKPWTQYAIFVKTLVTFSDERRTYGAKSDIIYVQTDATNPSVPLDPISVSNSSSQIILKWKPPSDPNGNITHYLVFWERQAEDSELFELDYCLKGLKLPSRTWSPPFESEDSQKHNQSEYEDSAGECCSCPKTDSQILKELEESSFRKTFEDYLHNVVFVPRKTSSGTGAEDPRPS
Chain of Insulin receptor (P06213 763-1382 limits assumed): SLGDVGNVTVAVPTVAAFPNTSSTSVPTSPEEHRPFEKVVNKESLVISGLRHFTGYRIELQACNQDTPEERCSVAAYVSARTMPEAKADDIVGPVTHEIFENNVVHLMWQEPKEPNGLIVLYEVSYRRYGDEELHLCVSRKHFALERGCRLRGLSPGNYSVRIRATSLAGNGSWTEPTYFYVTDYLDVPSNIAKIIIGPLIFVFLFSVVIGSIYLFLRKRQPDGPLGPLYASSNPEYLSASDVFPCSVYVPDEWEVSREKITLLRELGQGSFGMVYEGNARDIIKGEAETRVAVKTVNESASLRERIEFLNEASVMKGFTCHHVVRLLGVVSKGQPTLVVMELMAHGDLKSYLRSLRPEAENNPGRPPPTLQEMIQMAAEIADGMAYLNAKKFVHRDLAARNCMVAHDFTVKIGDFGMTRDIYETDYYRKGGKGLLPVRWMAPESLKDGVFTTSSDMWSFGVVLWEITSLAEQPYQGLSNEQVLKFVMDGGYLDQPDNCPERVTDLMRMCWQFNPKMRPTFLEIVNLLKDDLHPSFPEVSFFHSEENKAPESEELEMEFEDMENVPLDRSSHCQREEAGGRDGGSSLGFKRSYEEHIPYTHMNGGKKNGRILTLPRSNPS

[7] = target: Glycogen synthase kinase-3 beta (Homo sapiens, UniProt P49841); assay: Inhibition of GSK3beta (unknown origin)
Chain of Glycogen synthase kinase-3 beta (P49841 whole entry, canonical isoform): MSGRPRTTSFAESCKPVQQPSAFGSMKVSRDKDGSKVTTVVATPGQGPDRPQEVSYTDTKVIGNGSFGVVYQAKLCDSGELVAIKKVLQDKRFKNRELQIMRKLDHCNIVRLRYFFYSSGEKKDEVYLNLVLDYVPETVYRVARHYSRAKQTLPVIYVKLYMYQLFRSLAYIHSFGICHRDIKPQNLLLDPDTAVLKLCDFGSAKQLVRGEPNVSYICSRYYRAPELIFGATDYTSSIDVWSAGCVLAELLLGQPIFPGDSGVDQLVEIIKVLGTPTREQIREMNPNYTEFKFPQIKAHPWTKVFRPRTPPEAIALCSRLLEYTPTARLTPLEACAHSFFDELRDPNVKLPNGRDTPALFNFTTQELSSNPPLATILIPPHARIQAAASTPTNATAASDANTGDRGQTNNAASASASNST

[8] = target: Phosphatidylinositol 4,5-bisphosphate 3-kinase catalytic subunit gamma isoform (Homo sapiens, UniProt P48736); assay: Inhibition of PI3Kgamma (unknown origin)
Chain of Phosphatidylinositol 4,5-bisphosphate 3-kinase catalytic subunit gamma isoform (P48736 whole entry, canonical isoform): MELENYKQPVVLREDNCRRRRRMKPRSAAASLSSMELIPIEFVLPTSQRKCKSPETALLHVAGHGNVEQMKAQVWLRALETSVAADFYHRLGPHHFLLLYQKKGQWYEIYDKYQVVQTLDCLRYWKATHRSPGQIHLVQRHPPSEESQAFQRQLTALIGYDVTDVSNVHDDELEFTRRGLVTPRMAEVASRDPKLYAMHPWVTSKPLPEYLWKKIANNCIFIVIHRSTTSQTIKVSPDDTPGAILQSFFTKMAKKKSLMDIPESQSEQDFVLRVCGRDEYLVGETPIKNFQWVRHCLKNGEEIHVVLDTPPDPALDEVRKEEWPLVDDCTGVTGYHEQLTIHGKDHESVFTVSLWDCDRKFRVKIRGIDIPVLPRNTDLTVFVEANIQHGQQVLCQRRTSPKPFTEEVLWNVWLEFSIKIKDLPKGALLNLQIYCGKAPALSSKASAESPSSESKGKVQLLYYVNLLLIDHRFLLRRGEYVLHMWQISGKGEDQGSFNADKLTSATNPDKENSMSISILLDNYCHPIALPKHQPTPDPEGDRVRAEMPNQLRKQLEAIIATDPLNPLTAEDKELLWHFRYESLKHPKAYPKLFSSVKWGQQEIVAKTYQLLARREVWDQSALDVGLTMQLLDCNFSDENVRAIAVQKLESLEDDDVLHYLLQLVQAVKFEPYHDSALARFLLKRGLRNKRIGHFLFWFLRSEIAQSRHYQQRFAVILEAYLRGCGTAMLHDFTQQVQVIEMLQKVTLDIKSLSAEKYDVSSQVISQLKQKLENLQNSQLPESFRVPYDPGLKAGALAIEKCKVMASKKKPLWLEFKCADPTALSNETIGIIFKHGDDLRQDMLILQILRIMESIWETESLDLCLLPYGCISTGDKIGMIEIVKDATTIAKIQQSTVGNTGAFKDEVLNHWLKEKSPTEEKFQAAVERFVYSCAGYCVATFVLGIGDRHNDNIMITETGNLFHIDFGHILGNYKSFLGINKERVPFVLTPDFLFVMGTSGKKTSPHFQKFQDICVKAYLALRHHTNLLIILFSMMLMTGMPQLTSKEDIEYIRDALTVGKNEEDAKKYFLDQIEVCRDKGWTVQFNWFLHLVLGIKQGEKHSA

[9] = Cmax in CD rat at 30 mg/kg, po; type: ADME, organism-based; design: dose 30 mg/kg, route oral; details: in vivo
[10] = Ratio of drug level in brain to plasma in CD rat at 30 mg/kg, po; type: ADME, organism-based; details: read-out: BPR
[11] = target: T2, Aurora kinase A (Homo sapiens, UniProt O14965); assay: Inhibition of aurora A (unknown origin)
T2 sequence (O14965 whole entry): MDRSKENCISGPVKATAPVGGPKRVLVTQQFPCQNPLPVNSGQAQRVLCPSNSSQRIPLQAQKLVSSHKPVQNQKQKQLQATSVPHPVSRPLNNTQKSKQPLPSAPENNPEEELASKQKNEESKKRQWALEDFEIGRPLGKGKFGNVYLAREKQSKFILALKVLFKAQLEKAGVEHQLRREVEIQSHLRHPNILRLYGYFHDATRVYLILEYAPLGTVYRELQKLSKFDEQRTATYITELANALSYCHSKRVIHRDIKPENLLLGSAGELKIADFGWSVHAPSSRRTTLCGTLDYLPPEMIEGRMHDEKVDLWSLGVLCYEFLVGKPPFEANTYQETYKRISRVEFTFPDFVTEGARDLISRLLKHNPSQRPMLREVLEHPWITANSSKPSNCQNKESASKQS

[12] = target: T3, Discoidin domain-containing receptor 2 (Homo sapiens, UniProt Q16832); assay: Inhibition of DDR2 (unknown origin)
T3 sequence (Q16832 whole entry): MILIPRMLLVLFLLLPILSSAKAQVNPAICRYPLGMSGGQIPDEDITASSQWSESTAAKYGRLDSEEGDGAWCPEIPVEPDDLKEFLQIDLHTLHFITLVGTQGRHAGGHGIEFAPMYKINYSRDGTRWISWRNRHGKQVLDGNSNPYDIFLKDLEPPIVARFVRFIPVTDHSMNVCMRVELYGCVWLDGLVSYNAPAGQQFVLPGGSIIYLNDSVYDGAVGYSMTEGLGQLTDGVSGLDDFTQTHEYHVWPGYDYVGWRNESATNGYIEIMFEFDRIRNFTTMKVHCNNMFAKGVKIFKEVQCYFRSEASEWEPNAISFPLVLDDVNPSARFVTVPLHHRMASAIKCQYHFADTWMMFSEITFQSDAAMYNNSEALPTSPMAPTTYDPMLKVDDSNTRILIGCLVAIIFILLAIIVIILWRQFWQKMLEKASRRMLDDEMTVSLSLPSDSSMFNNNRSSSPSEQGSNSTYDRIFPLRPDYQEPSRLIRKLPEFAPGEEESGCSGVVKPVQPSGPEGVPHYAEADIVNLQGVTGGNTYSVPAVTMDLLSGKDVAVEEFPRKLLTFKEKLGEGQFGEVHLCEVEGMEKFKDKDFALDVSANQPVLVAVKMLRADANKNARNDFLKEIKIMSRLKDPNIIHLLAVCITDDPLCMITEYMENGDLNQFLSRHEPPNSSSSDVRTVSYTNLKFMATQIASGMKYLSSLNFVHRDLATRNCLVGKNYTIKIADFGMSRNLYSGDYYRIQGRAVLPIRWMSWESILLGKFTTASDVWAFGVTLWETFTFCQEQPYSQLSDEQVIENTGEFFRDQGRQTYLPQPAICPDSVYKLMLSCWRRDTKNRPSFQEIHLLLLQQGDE

pIC50 [1] | pIC50 [2] | solubility at 1 h [3] [µM] | pIC50 [4] | pIC50 [5] | IC50 [6] [nM] | pIC50 [7] | pIC50 [8] | Cmax [9] [ng/mL] | Kp [10] | pIC50 [6] | pIC50 [11] | pIC50 [12] | SMILES
7.60 to 8.50 | 6.80 | 157 (≈ 58.2 µg/mL) | 7.10 | 7.10 | 316 |  |  |  |  |  |  |  | CN(C)Cc1ccc(-c2cc3c(-c4ccc(C(N)=O)cc4)ccnc3[nH]2)cc1
5.80 to 6.70 | < 5.00 | > 444 | 5.30 |  |  | < 4.60 | 5.40 |  |  |  |  |  | COc1ccccc1Nc1nccc(-c2ccc(C(=O)O)cc2)n1
5.80 to 6.80 | < 5.00 | 5 (≈ 1.98 µg/mL) | < 5.00 |  |  | 4.70 | 5.20 |  |  |  |  |  | COc1ccccc1Nc1ncc(Cl)c(-c2ccc(C(N)=O)c(C(C)C)c2)n1
8.10 to 9.10 | 7.20 | 4 (≈ 1.99 µg/mL) | 5.70 | 5.60 | 398 |  |  | 374 | 0.6 |  |  |  | Cc1cc(OCCN2CCOCC2)ccc1-c1cc2c(-c3ccc(C(N)=O)c(C(C)C)c3)ccnc2[nH]1
7.60 to 8.10 | 6.20 | 3 (≈ 1.1 µg/mL) | 6.00 |  |  | 7.50 | 7.00 |  |  |  |  |  | NC(=O)c1ccc(-c2ccnc(Nc3cccc(-c4ccccc4)c3)n2)cc1
6.60 to 7.00 | 5.10 | 9 (≈ 3.95 µg/mL) | 4.70 | < 4.50 | > 10000 |  |  |  |  | < 5.00 | < 5.00 | < 5.00 | Cc1cc(OCCN2CCOCC2)ccc1-c1cc2c(-c3ccc(C#N)cc3)ccnc2[nH]1
7.00 to 8.10 | 5.10 | 14 (≈ 5.14 µg/mL) | 6.40 |  |  | 6.40 | 7.90 |  |  |  |  |  | O=C(O)c1ccc(-c2ccnc(Nc3cccc(-c4ccccc4)c3)n2)cc1
5.80 to 7.20 | < 5.00 | 10 (≈ 3.62 µg/mL) | 5.80 |  |  | < 4.60 | 5.60 |  |  |  |  |  | COc1ccccc1Nc1nccc(-c2ccc(C(N)=O)c(C(C)C)c2)n1
6.50 to 7.40 | 5.50 | 11 (≈ 4.18 µg/mL) | 5.50 |  |  | 5.10 | < 5.00 |  |  |  |  |  | COc1ccccc1Nc1ncc(F)c(-c2ccc(C(N)=O)c(C(C)C)c2)n1
7.90 | 6.40 | 1 (≈ 0.451 µg/mL) | 5.10 | 5.60 | > 10000 |  |  | 127 | 0.6 | < 5.00 | < 5.00 | < 5.00 | Cc1ccc(CN2CCOCC2)cc1-c1cc2c(-c3ccc(C#N)c(C(C)C)c3)ccnc2[nH]1
6.60 to 7.90 | < 5.00 | 7 (≈ 2.78 µg/mL) | < 5.00 |  |  | < 4.60 | 5.10 |  |  |  |  |  | COc1ccc(-c2ccccc2)cc1Nc1nccc(-c2ccc(C(N)=O)cc2)n1
5.90 to 7.00 | < 5.00 | < 1 | 5.70 |  |  | < 4.60 | < 5.00 |  |  |  |  |  | COc1ccccc1Nc1nccc(-c2ccc(C(N)=O)cc2)n1
8.10 to 9.00 | 6.40 | 97 (≈ 37 µg/mL) | 5.50 |  |  | 5.10 | 5.20 |  |  |  |  |  | COc1ccccc1Nc1ncc(F)c(-c2ccc(C(=O)O)c(C(C)C)c2)n1
8.70 | 6.00 | > 367 | 5.50 |  |  | 4.80 | 5.80 |  |  |  |  |  | COc1ccccc1Nc1nccc(-c2ccc(C(=O)O)c(C(C)C)c2)n1
7.70 | 5.10 | 3 (≈ 1.15 µg/mL) | < 5.00 |  |  | 5.60 | < 5.00 |  |  |  |  |  | NC(=O)c1ccc(-c2ccnc(Nc3cc(-c4ccccc4)ccc3F)n2)cc1
6.40 to 7.10 | 5.60 | 2 (≈ 0.817 µg/mL) | < 5.00 | < 4.60 | > 10000 |  |  |  |  | < 5.00 | < 5.00 | < 5.00 | Cc1ccc(CN2CCOCC2)cc1-c1cc2c(-c3ccc(C#N)cc3)ccnc2[nH]1
6.30 to 7.50 | 5.40 | 4 (≈ 1.52 µg/mL) | < 5.00 |  |  | < 4.60 | < 5.00 |  |  |  |  |  | Cc1ccc(-c2ccccc2)cc1Nc1nccc(-c2ccc(C(N)=O)cc2)n1
